Series [1] is described as follows: Unbound intrinsic glucuronidation clearance in human kidney microsomes at 1 uM after 30 to 60 mins by LC-MS/MS analysis in presence of UDP-glucuronosyltransferase and 2% bovine serum albumin. In kind it is ADME, microsome. In a few lines: (§1)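 Pooled alamethicin-activated human liver, kidney or intestinal microsomes. […] Duplicate incubations of 30–60 min, with no-cofactor controls. Parent depletion read by LC-MS/MS. k from a single-exponential fit, corrected by fu,inc.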

Series [2] has as its target T1, UDP-glucuronosyltransferase 1A1 (Homo sapiens, UniProt P22309).
T1 sequence (P22309 whole entry): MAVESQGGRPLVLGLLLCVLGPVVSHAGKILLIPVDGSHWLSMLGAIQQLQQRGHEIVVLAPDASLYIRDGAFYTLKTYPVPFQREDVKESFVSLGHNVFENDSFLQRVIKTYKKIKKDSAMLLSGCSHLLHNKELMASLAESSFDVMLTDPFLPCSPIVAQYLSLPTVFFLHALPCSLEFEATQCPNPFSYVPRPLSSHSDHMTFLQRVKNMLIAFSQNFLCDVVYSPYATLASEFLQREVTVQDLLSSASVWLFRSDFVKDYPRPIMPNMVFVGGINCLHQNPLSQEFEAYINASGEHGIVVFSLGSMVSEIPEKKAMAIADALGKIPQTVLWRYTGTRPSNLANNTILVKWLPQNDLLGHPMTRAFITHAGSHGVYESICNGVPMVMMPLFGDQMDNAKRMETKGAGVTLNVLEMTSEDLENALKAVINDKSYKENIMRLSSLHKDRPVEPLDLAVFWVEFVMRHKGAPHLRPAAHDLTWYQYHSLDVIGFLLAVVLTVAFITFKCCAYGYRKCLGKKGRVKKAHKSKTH
The series is described as follows: Ratio of UGT1A1-mediated unbound intrinsic glucuronidation clearance in human kidney microsomes to UGT1A1-mediated unbound intrinsic glucuronidation clearance in human intestinal microsomes at 1 uM. In kind it is ADME.

Series [3] in a line: Unbound intrinsic glucuronidation clearance in human intestinal microsomes at 1 uM after 30 to 60 mins by LC-MS/MS analysis in presence of UDP-glucuronosyltransferase and 2% bovine serum albumin. In kind it is ADME, Intestine, Microsome. Summed up:
as §1

Series [4] in a line: Unbound intrinsic glucuronidation clearance in human kidney microsomes at 1 uM after 30 to 60 mins by LC-MS/MS analysis in presence of UDP-glucuronosyltransferase. In kind it is ADME, microsome. Summed up: (§2)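 Alamethicin-activated pooled microsomes (HLM 150 donors; HKM 8; HIM 18). Drug at 1 μM final, preincubated 5 min at 37°C in 0.1 M phosphate pH 7.1 with 3.45 mM MgCl2, 1.15 mM EDTA, 115 μM saccharic acid lactone. Started with […] cofactor (5 mM final), 30–60 min. Cofactor-free controls. Parent depletion by LC-MS/MS, single-exponential k. Corrected by HLM-dialysis fu,inc. Duplicates; n=3 (HIM n=1).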

Series [5] in a line: Fraction unbound in human liver microsomes at 1 uM […] by LC-MS/MS analysis in presence of 2% bovine serum albumin. In kind it is ADME. (Liver microsomes are a subcellular fraction often used to study metabolism.)
The target in series [6] is T1, UDP-glucuronosyltransferase 1A1. The series is described as follows: Ratio of UGT1A1-mediated unbound intrinsic glucuronidation clearance in human kidney microsomes to UGT1A1-mediated unbound intrinsic glucuronidation clearance in human liver microsomes at 1 uM in presence of 2% bovine serum albumin. In kind it is ADME.
Series [7] concerns Liver microsome. The series is described as follows: Unbound intrinsic glucuronidation clearance in human liver microsomes at 1 uM after 30 to 60 mins by LC-MS/MS analysis in presence of UDP-glucuronosyltransferase and 2% bovine serum albumin. In kind it is ADME. In a few lines:
as §1

The nature of series [8]: Fraction unbound in human liver microsomes at 1 uM after 30 to 60 mins by LC-MS/MS analysis. In kind it is ADME.
Series [9] has as its target T1, UDP-glucuronosyltransferase 1A1. The experiment in a line: Drug metabolism in human kidney microsomes assessed as UGT1A1-mediated unbound intrinsic glucuronidation clearance at 1 uM after 30 to 60 mins by LC-MS/MS analysis in presence of 2% bovine serum albumin. In kind it is ADME.
The target is the same in series [10]. The series is described as follows: Ratio of UGT1A1-mediated unbound intrinsic glucuronidation clearance in human kidney microsomes to UGT1A1-mediated unbound intrinsic glucuronidation clearance in human intestinal microsomes at 1 uM in presence of 2% bovine serum albumin. In kind it is ADME.
Series [11] has the same target. The series is described as follows: Ratio of UGT1A1-mediated unbound intrinsic glucuronidation clearance in human intestinal microsomes to UGT1A1-mediated unbound intrinsic glucuronidation clearance in human liver microsomes at 1 uM. In kind it is ADME.
The target of series [12] is UDP-glucuronosyltransferase 1A1 (Homo sapiens) (UniProt P22309). The experiment in a line: Drug metabolism in human intestinal microsomes assessed as UGT1A1-mediated unbound intrinsic glucuronidation clearance at 1 uM after 30 to 60 mins by LC-MS/MS analysis in presence of 2% bovine serum albumin.
Series [13] has as its system Liver microsome. The series is described as follows: Unbound intrinsic glucuronidation clearance in human liver microsomes at 1 uM after 30 to 60 mins by LC-MS/MS analysis in presence of UDP-glucuronosyltransferase. In kind it is ADME. In a few lines:
as §2

Series [14] in a line: Unbound intrinsic glucuronidation clearance in human intestinal microsomes at 1 uM after 30 to 60 mins by LC-MS/MS analysis in presence of UDP-glucuronosyltransferase. In kind it is ADME, Intestine, Microsome. Summed up: as §2
Series [15] addresses T1, UDP-glucuronosyltransferase 1A1. The series is described as follows: Ratio of UGT1A1-mediated unbound intrinsic glucuronidation clearance in human kidney microsomes to UGT1A1-mediated unbound intrinsic glucuronidation clearance in human liver microsomes at 1 uM. In kind it is ADME.
Series [16] has the same target. The experiment in a line: Drug metabolism in human liver microsomes assessed as UGT1A1-mediated unbound intrinsic glucuronidation clearance at 1 uM after 30 to 60 mins by LC-MS/MS analysis. In kind it is ADME.
For series [17] the target is unchanged. The series is described as follows: Ratio of UGT1A1-mediated unbound intrinsic glucuronidation clearance in human intestinal microsomes to UGT1A1-mediated unbound intrinsic glucuronidation clearance in human liver microsomes at 1 uM in presence of 2% bovine serum albumin. In kind it is ADME.
In series [18] the test system is Liver microsome. The experiment in a line: Ratio of unbound intrinsic glucuronidation clearance in human liver microsomes in presence of 2% bovine serum albumin to unbound intrinsic glucuronidation clearance in human liver microsomes in absence of bovine serum albumin. In kind it is ADME. Summed up:
(§3)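 Ratios of mean scaled unbound CLint,UGT (per g tissue) between tissues, or between with and without BSA. Microsomal depletion assays at 1 μM, or 5 μM for propofol, in pH 7.1 phosphate at 37°C, read by LC-MS/MS. Kidney and liver n = 3, intestine n = 1, each in duplicate.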

Series [19] has as its target T1, UDP-glucuronosyltransferase 1A1. The series is described as follows: Drug metabolism in human liver microsomes assessed as UGT1A1-mediated unbound intrinsic glucuronidation clearance at 1 uM after 30 to 60 mins by LC-MS/MS analysis in presence of 2% bovine serum albumin. In kind it is ADME.
Series [20] shares this target. The experiment in a line: Drug metabolism in human kidney microsomes assessed as UGT1A1-mediated unbound intrinsic glucuronidation clearance at 1 uM after 30 to 60 mins by LC-MS/MS analysis. In kind it is ADME.
Series [21] has the same target. The experiment in a line: Drug metabolism in human intestinal microsomes assessed as UGT1A1-mediated unbound intrinsic glucuronidation clearance at 1 uM after 30 to 60 mins by LC-MS/MS analysis. In kind it is ADME, Intestine.
Series [22] in a line: Fraction unbound in human intestinal microsomes at 1 uM after 30 to 60 mins by LC-MS/MS analysis. In kind it is ADME, Intestine, Microsome.
Series [23] is described as follows: Fraction unbound in human kidney microsomes at 1 uM after 30 to 60 mins by LC-MS/MS analysis. In kind it is ADME.
The target in series [24] is T1, UDP-glucuronosyltransferase 1A1. The series is described as follows: Drug metabolism in human intestinal microsomes assessed as UGT1A1-mediated unbound intrinsic glucuronidation clearance at 1 uM after 30 to 60 mins by LC-MS/MS analysis in presence of 2% bovine serum albumin. In kind it is ADME, Intestine.
The nature of series [25]: Ratio of unbound intrinsic glucuronidation clearance in human kidney microsomes in presence of 2% bovine serum albumin to unbound intrinsic glucuronidation clearance in human kidney microsomes in absence of bovine serum albumin. In kind it is ADME, microsome. In a few lines: as §3
Series [26] deals with Liver microsome. The experiment in a line: Fraction metabolized glucuronidation in human liver microsomes in presence of UDP-glucuronosyltransferase. In kind it is ADME.
Series [27] has as its system Liver microsome. The series is described as follows: Unbound intrinsic glucuronidation clearance in human liver microsomes at 1 uM after 30 to 60 mins by LC-MS/MS analysis in presence of UDP-glucuronosyltransferase and 1% bovine serum albumin. In kind it is ADME.
Series [28] in a line: Drug metabolism in human liver microsomes assessed as UGT1A9/2B7-mediated unbound intrinsic glucuronidation clearance at 1 uM after 30 to 60 mins by LC-MS/MS analysis. In kind it is ADME.
Series [29] can be described thus: Drug metabolism in human intestinal microsomes assessed as UGT1A9/2B7-mediated unbound intrinsic glucuronidation clearance at 1 uM after 30 to 60 mins by LC-MS/MS analysis in presence of 1% bovine serum albumin. In kind it is ADME, Intestine.
Series [30] can be described thus: Unbound intrinsic glucuronidation clearance in human kidney microsomes at 1 uM after 30 to 60 mins by LC-MS/MS analysis in presence of UDP-glucuronosyltransferase and 1% bovine serum albumin. In kind it is ADME, microsome.
Series [31] is described as follows: Drug metabolism in human kidney microsomes assessed as UGT1A9/2B7-mediated unbound intrinsic glucuronidation clearance at 1 uM after 30 to 60 mins by LC-MS/MS analysis. In kind it is ADME.
In series [32] the test system is Liver microsome. The experiment in a line: Fraction unbound in human liver microsomes at 1 uM after 30 to 60 mins by LC-MS/MS analysis in presence of 1% bovine serum albumin. In kind it is ADME. Conditions: microsomes, 1 µM.
The nature of series [33]: Drug metabolism in human liver microsomes assessed as UGT1A9/2B7-mediated unbound intrinsic glucuronidation clearance at 1 uM after 30 to 60 mins by LC-MS/MS analysis in presence of 1% bovine serum albumin. In kind it is ADME.
A short description of series [34]: Unbound intrinsic glucuronidation clearance in human intestinal microsomes at 1 uM after 30 to 60 mins by LC-MS/MS analysis in presence of UDP-glucuronosyltransferase and 1% bovine serum albumin. In kind it is ADME, Intestine, Microsome.
Series [35] deals with Liver microsome. The series is described as follows: Fraction metabolized glucuronidation in human liver microsomes in presence of UDP-glucuronosyltransferase and bovine serum albumin. In kind it is ADME.
Series [36] can be described thus: Drug metabolism in human intestinal microsomes assessed as UGT1A9/2B7-mediated unbound intrinsic glucuronidation clearance at 1 uM after 30 to 60 mins by LC-MS/MS analysis. In kind it is ADME, Intestine.
Series [37] in a line: Clearance in iv dosed human. Conditions: in vivo. In kind it is ADME, organism-based.
A short description of series [38]: Drug metabolism in human kidney microsomes assessed as UGT1A9/2B7-mediated unbound intrinsic glucuronidation clearance at 1 uM after 30 to 60 mins by LC-MS/MS analysis in presence of 1% bovine serum albumin. In kind it is ADME.
Series [39] is described as follows: Renal clearance in human. In kind it is ADME, organism-based, Kidney. Conditions: in vivo.

The values below come from ChEMBL document CHEMBL3526056, “Characterization of in vitro glucuronidation clearance of a range of drugs in human kidney microsomes: comparison with liver and intestinal glucuronidation and impact of albumin” (Drug Metab Dispos, 2012).

What is called fraction unbound is free concentration divided by total concentration. As to `O=C1[C@H](CC[C@H](O)c2ccc(F)cc2)[C@@H](c2ccc(O)cc2)N1c1ccc(F)cc1` [EZETIMIBE], the CL free in [1] is 495 µL/min/mg; in series [3], 1160 µL/min/mg; in [4], 295 µL/min/mg; in the series with Liver microsome [7] it was 5180 µL/min/mg; in series [9], 6.34 mL/min/g; in series [12], 23.8 mL/min/g. Besides, the CL free with Liver microsome [13] came out at 2930 µL/min/mg; in series [14], 418 µL/min/mg; in series [16], 117 mL/min/g; in series [19], 207 mL/min/g; in series [20], 3.78 mL/min/g; in series [21], 8.61 mL/min/g. For the same molecule, the CL free in series [24] stood at 23.8 mL/min/g. Further, the Ratio in series [2] came to 0.439; in [6] it was 0.031; in series [10], 0.266; in [11], 0.073; in series [15] it was 0.032; in series [17], 0.115. Moreover, the Ratio worked out at 1.8 in the series with Liver microsome [18] and 1.7 in series [25]. Moreover, the fraction unbound at 1 µM is 0.05 in series [5], 0.3 in series [8], 0.18 in [22] and 0.18 in [23].
What is called clearance is the volume of plasma or blood freed of the substance per unit of time. A lower clearance goes with a low capacity for elimination. In the case of `O=C(O)Cc1ccccc1Nc1c(Cl)cccc1Cl` [DICLOFENAC], the results for the Drug metabolism in the series on Liver microsome [26] and in the series on Liver microsome [35] were 0.62 and 0.65, respectively. Moreover, the CL free with Liver microsome [27] turned out to be 1190 µL/min/mg; in series [28] it was 30.5 mL/min/g; in series [4] it was 177 µL/min/mg; in series [29], 6.7 mL/min/g; in series [30] it was 543 µL/min/mg; in series [31], 2.27 mL/min/g. The CL free worked out at 47.4 mL/min/g in [33]; 761 µL/min/mg in the series with Liver microsome [13]; 74.9 µL/min/mg in series [14]; 325 µL/min/mg in series [34]; 1.54 mL/min/g in series [36]; 6.95 mL/min/g in series [38]. Moreover, the unbound share (fraction unbound) at 1 µM worked out at 0.98 in series [8], 0.98 in series [22] and 0.99 in series [23]. Moreover, the Fu with Liver microsome [32] is recorded as 0.02. Moreover, the clearance in series [37] was 0.29 L/h/kg. The CL renal in [39] was 0.0036 L/h/kg.
